PKA-R1A activ – activators of PKA-R1A holoenzyme, primary screen, biochemical, fluorescence polarization, Cy5-IP20, bovine R1A, mouse PKAc; activation, % at 11.4 µM; cAMP-dependent protein kinase type I-alpha regulatory subunit (Bos taurus) + …; AID 504707, 2011; 340,000 tested, 0.083% active; PKA-R1A dissociation; scaled: DMSO 0%, 113 µM cGMP 100%;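 active = percent activation above the mean of all tested compounds plus 3 SD, cut at about 19% in these data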;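 also: higher means more PKAc released from R1A so a rise in polarization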
PKA-R2B activ – activators of PKA-R2B holoenzyme, primary screen, biochemical, fluorescence polarization, Cy5-IP20, human; activation, % at 11.4 µM; 340,000 tested, 0.079% active; PKA-R2B holoenzyme dissociation; R2B truncated from residue 108, S112A mutant; 0% DMSO only, 100% 113 µM cGMP; cAMP-dependent protein kinase catalytic subunit beta (Homo sapiens) + cAMP-dependent …;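 active = activation above a cutoff set at the mean over all compounds plus 3 SD, cut at about 18% in these data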;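 also: higher means more holoenzyme dissociation and a rise in polarization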
Target sequence (P31323 whole entry, looked up, other chains not shown, the tested form may be a part): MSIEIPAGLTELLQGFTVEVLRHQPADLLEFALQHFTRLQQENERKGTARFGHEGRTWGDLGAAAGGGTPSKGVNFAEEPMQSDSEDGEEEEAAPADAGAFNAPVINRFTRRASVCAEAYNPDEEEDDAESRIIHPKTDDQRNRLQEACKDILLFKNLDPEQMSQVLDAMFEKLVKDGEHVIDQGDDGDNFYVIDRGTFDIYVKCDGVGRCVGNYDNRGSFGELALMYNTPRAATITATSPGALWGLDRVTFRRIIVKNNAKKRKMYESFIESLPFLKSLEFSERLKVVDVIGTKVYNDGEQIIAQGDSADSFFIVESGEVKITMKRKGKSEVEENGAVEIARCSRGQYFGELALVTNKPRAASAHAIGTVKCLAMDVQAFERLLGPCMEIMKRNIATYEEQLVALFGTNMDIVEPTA
HKDC1 inhibitor – HKDC1 hexokinase inhibitors, primary screen, biochemical, fluorescence, uHTS; Q2TB90; recombinant HKDC1, G6PDH/diaphorase resazurin coupled fluorescence; AID 493160, 2011; inhibition, % at 20 µM; 340,000 tested, 0.16% active;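 active = inhibition above about 35% when tested at 20 µM, limit read from the data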;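 also: plate controls were DMSO wells with enzyme for no effect and DMSO wells lacking enzyme for full effect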
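Assay system: recombinant HKDC1 hexokinase; detection: coupled resazurin fluorescence, excitation 525 nm, emission 613 nm; benchmarks: DMSO-plus-enzyme-mix negative control, buffer-substituted positive control; compound dosing: single 20 µM dose; schedule: 90 min at room temperature in dark; also added: glucose plus 1 mM ATP as hexokinase substrates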
T cell HTS – modulators of CD8 T cell-vesicle binding, primary screen, mouse 2C CD8+ T cells, flow cytometry; 2C CD8+ T cell-vesicle binding; stronger effect = lower value; 330,000 tested, 0.068% active; response (vesicle binding), % at 7 µM;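 active = response, share of CD8 T cells binding vesicles, and their 90th percentile fluorescence all below set limits, cut at about 80% in these data, passing the limit was not always enough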;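 also: values below 100% mean blocked vesicle binding to the CD8+ T cells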
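Material: 2C TCR transgenic mouse naive CD8+ T cells, MACS-purified. Also added: QL9-charged Drosophila Ld/ICAM-1/B7-1 vesicles. Timing: binding 1.5 h at 37 °C. Measured by: high-throughput flow cytometry with anti-B7-1 and anti-CD8 staining. Read-out: percent CD8+ FL2 mean versus row control. Controls: Unloaded micro-vesicles (low), QL9 vesicles with 0.7% DMSO (high).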
ATG4B inhibitor – ATG4B protease inhibitors, primary screen, biochemical, fluorescence, uHTS; AID 504462, 2011; inhibition, % at 8.33 µM; ATG4B cleavage of LC3-PLA2, NBD-HPC fluorescence, 1 h; Cysteine protease ATG4B (Homo sapiens), Q9Y4P1; 340,000 tested, 0.51% active; in the data active = inhibition above about 40%
PfG6PD inh – PfG6PD enzyme inhibitors, primary screen, biochemical, fluorescence intensity, uHTS; glucose-6-phosphate dehydrogenase-6-phosphogluconolactonase (Plasmodium falciparum 3D7); PfGluPho enzyme, NADPH resazurin-diaphorase fluorescence; inhibition, % at 20 µM; 350,000 tested, 0.78% active; AID 504690, 2011;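 active = inhibition reaching at least a set limit at 20 µM in the primary screen, cut at about 59% in these data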;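 also: 0% = DMSO wells with substrate and 100% = DMSO wells lacking glucose-6-phosphate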
PfGluPho conf – PfG6PD inhibitors, hit retest, confirmation, biochemical, fluorescence intensity, single concentration. shares compounds with PfG6PD inh. recombinant PfGluPho, NADPH-diaphorase-resazurin fluorescence. inhibition, % at 20 µM. 2,400 tested, 34% active. AID 504753, 2011;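 active = inhibition of at least 50% at 20 µM in any single replicate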;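 also: 0% = DMSO with substrate and 100% = DMSO lacking glucose-6-phosphate substrate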
Diaphorase 10uM – diaphorase inhibitors and chemical oxidizers, confirmation, counter-screen for P. falciparum G6PD inhibitor project, biochemical, fluorescence intensity, 10 µM NADPH. shares compounds with PfG6PD inh. diaphorase-coupled resazurin reduction, NADPH 10 uM. inhibition, % at 20 µM. 820 tested, 39% active. AID 504862, 2011;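 active = average inhibition reaching 50% or more with the compound at 20 µM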;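 also: resorufin red fluorescence formed as diaphorase reduces resazurin using NADPH; 0% = DMSO with enzyme and 100% = DMSO without enzyme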
Diaph ctr 30uM – diaphorase inhibitors and chemical oxidizers, confirmation, counter-screen for P. falciparum G6PD inhibitor project, biochemical, fluorescence intensity, 30 µM NADPH; 820 tested, 29% active; AID 504863, 2011; inhibition, % at 20 µM; shares compounds with PfG6PD inh; Diaphorase/resazurin coupled assay, resorufin fluorescence;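 active = inhibition averaging 50% or more, tested at 20 µM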;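 also: 0% = DMSO with enzyme and 100% = DMSO wells lacking diaphorase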
The depositor's hits bear a star; i = inactive; / = no result shown. The list is not random: actives were taken first. Their share in the collection is about 1.6%.

SMILES	PKA-R1A activ	PKA-R2B activ	HKDC1 inhibitor	T cell HTS	ATG4B inhibitor	PfG6PD inh	PfGluPho conf	others
O=C(Nc1cc(S(=O)(=O)N2CCOCC2)ccc1N1CCCC1)c1ccc2c(c1)S(=O)(=O)c1ccccc1C2=O	-6.2	-0.4	-12.3	299.8	-8.4	74.4*	40.3
CCOC(=O)c1ccc(/[N+]([O-])=C/c2ccccc2)cc1	-7.2	-6.7	-0.8	240.7	2.6	90.0*	97.1*	Diaphorase 10uM=48.7;Diaph ctr 30uM=7.8
CCOC(=O)CC(S(=O)(=O)c1ccccc1)S(=O)(=O)c1ccccc1	1.7	-6.8	/	/	/	10.7	/
CC(=O)c1ccc(Nc2ccc(-c3ccccc3F)nn2)cc1	-6.0	-1.9	2.7	222.7	-8.3	78.9*	35.7
CCCc1nc(SCc2ccc(Cl)cc2Cl)n[nH]1	0.1	-8.2	1.1	304.0	-6.8	71.9*	44.0
COC(=O)N/N=C/c1cn(CCOc2ccc(OC)cc2)c2ccccc12	1.8	-0.7	1.3	196.0	10.3	4.1	/
COc1ccccc1N1CCN(C(=O)CCCCCn2c(=S)[nH]c3cc4c(cc3c2=O)OCO4)CC1	14.9	-16.2	/	/	/	-11.0	/
COCCOc1ccc(C(F)(F)F)cc1NC(=O)CN1C(=O)NC2(CCCc3ccccc32)C1=O (stereo not drawn)	-22.2	-11.8	7.6	325.9	-0.2	9.2	/
COc1cccc(/C=N/NC(=O)c2c(C)nc3ccc(Br)cn23)c1	5.7	4.2	2.8	350.5	2.4	90.8*	54.2*	Diaphorase 10uM=40.0;Diaph ctr 30uM=39.8
CC(=O)Nc1ccc(S(=O)(=O)N(C)CC(=O)OC(C)C(=O)NC2(C#N)CCCCC2)cc1 (stereo not drawn)	-2.1	-2.3	/	/	/	0.9	/
CC(Sc1ccccc1)C(=O)N/N=C/c1ccccc1 (stereo not drawn)	-1.2	2.8	1.1	i	-7.9	77.1*	41.2
O=C(NCCCn1ccnc1)C(F)(F)C(F)(F)C(=O)NCCCn1ccnc1	0.1	1.4	-3.3	364.3	-6.6	2.4	/
O=C(Nc1nnc(S(=O)(=O)N2CCOCC2)s1)c1ccc(F)cc1	1.0	3.0	-5.0	505.1	-4.7	86.3*	55.8*	Diaphorase 10uM=30.5;Diaph ctr 30uM=44.9
Cc1[nH]c(=S)c(C#N)c(C)c1CCC#N	-9.3	-6.2	-3.2	443.0	6.6	68.8*	50.7*	Diaphorase 10uM=10.6;Diaph ctr 30uM=-3.1
COCCn1nnnc1C(c1cc2cc(OC)c(OC)cc2[nH]c1=O)N1CCN(c2ccc(O)cc2)CC1 (stereo not drawn)	-10.3	-8.3	5.8	627.2	-1.8	65.4*	55.6*	Diaphorase 10uM=6.7;Diaph ctr 30uM=-2.6
Cc1cc(=O)oc2cc(OCC(=O)NC3(C#N)CCCCC3)c(Cl)cc12	3.5	7.5	-3.2	/	-15.5	14.3	/
O=C(CSc1nc2ccccc2o1)N/N=C/c1ccccc1	-6.5	-15.8	-5.6	i	2.4	69.3*	68.3*	Diaphorase 10uM=61.5*;Diaph ctr 30uM=52.4*
O=C(NCCc1ccc(F)cc1)N[C@@H](Cc1ccccc1)C(=O)O	-8.1	-8.5	0.3	582.7	4.1	-9.1	/
COc1ccc(O)c(CNn2c(-c3ccc(Br)cc3)nc3ccccc3c2=O)c1	6.0	5.0	-8.4	265.7	-3.8	6.9	/
CCOC(=O)c1c(-c2ccncc2)csc1N	-0.5	-4.6	2.7	742.9	2.0	16.3	/

Screening data: PubChem, several laboratories
